Measured values published in ChEMBL document CHEMBL4330087, “Synthesis, antimicrobial activity, attenuation of aminoglycoside resistance in MRSA, and ribosomal A-site binding of pyrene-neomycin conjugates” (Eur J Med Chem, 2019).
The source made the active and inactive calls. No cut-off for these calls is given here.

How the values were obtained:
Staphylococcus aureus [1] = experiment: Antibacterial activity against methicillin-resistant Staphylococcus aureus A960649 at 6.25 uM after 15 to 20 hrs by CLSI protocol based microdilution assay relative to control; type: functional
Summary of the method: (§1)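 Exponential-phase cultures were exposed to 6.25 μM compound in duplicate with neomycin as reference, at 37 °C in a humidified incubator for 15-20 h. Broth and culture controls received sterile water with 1% DMSO. Percent growth inhibition was calculated against the growth and background controls.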

[2] = test system: Mycolicibacterium smegmatis; experiment: Antibacterial activity against NEO-sensitive Mycobacterium smegmatis at 6.25 uM after 15 to 20 hrs by CLSI protocol based microdilution assay relative to control; type: functional
Summary of the method: (§2)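 Single-concentration screen at 6.25 μM against exponential-phase cultures, in duplicate, with NEO as reference. Enterococcus was grown in BHI broth, M. smegmatis in TS broth with 0.05% Tween 80, and all other strains in TS broth. The 1% DMSO water vehicle was added to broth (background) and culture (growth control). Incubation was 37 °C, humidified, 15-20 h. Result is percent growth inhibition.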

[3] = Inhibition of APH(2\")-1a (unknown origin)
Staphylococcus aureus [4] = experiment: Antibacterial activity against NEO-sensitive Staphylococcus aureus harboring NorA mutant at 6.25 uM after 15 to 20 hrs by CLSI protocol based microdilution assay relative to control; type: functional; summary of the method: as §1
Staphylococcus aureus [5] = experiment: Antibacterial activity against methicillin-resistant Staphylococcus aureus M0602 at 6.25 uM after 15 to 20 hrs by CLSI protocol based microdilution assay relative to control; type: functional; summary of the method: as §1
Escherichia coli [6] = experiment: Antibacterial activity against NEO-sensitive Escherichia coli ATCC 25922 at 6.25 uM after 15 to 20 hrs by CLSI protocol based microdilution assay relative to control; type: functional; summary of the method: as §2
Staphylococcus aureus [7] = experiment: Antibacterial activity against methicillin-resistant Staphylococcus aureus 33591 at 6.25 uM after 15 to 20 hrs by CLSI protocol based microdilution assay relative to control; type: functional; summary of the method: as §1
Ribosomal RNA A-site [8] = experiment: Displacement of F-NEO from human cytosolic rRNA-A site after 10 to 20 mins by fluorescence assay relative to NEO; type: nucleic-acid assay; set-up: concentration or dose not given beside the values
Summary of the method: (§3)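 100 nM F-NEO:A-site complex in 10 mM HEPES, 50 mM NaCl, 0.04 mM EDTA, pH 7.0, mixed with ligand and incubated 10-20 min at room temperature. Fluorescence read at ex 485/em 525 nm, in duplicate. Percent binding was computed from the intensities of ligand-treated complex, complex without ligand, and complex with neomycin.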

Acinetobacter baumannii = experiment: Antibacterial activity against NEO-sensitive Acinetobacter baumannii ATCC 19606 at 6.25 uM after 15 to 20 hrs by CLSI protocol based microdilution assay relative to control; type: functional, ATCC 19606 = CIP 70.34 = JCM 6841; summary of the method: as §2
Ribosomal RNA A-site [9] = experiment: Displacement of F-NEO from human mitochondrial rRNA-A site after 10 to 20 mins by fluorescence assay; type: nucleic-acid assay
Summary of the method: (§4)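 A 100 nM F-NEO:A-site RNA complex in 10 mM HEPES, 50 mM NaCl, 0.04 mM EDTA, pH 7.0 was titrated with 2-fold dilutions of ligand from 20 to 0.009 μM, or from 60 or 40 μM for weaker ligands. Incubated 10-20 min at room temperature, fluorescence read at ex 485/em 525 nm. IC50 from dose-response curve fit.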

Ribosomal RNA A-site [10] = experiment: Displacement of F-NEO from Escherichia coli rRNA-A site after 10 to 20 mins by fluorescence assay relative to NEO; type: nucleic-acid assay; set-up: concentration or dose not given beside the values; summary of the method: as §3
Ribosomal RNA A-site [11] = experiment: Displacement of F-NEO from human mitochondrial rRNA-A site after 10 to 20 mins by fluorescence assay relative to NEO; type: nucleic-acid assay; set-up: concentration or dose not given beside the values; summary of the method: as §3
Homo sapiens [12] = species: Homo sapiens; experiment: Displacement of F-NEO from human mitochondrial rRNA-A site A1490G mutant after 10 to 20 mins by fluorescence assay relative to NEO; summary of the method: as §3
[13] = Inhibition of APH(3')-1a (unknown origin)
Enterococcus faecium = experiment: Antibacterial activity against NEO-intermediate sensitive Enterococcus faecium BM4105-RF at 6.25 uM after 15 to 20 hrs by CLSI protocol based microdilution assay relative to control; type: functional; summary of the method: as §2
Ribosomal RNA A-site [14] = experiment: Displacement of F-NEO from Escherichia coli rRNA-A site after 10 to 20 mins by fluorescence assay; type: nucleic-acid assay; summary of the method: as §4
Staphylococcus aureus [15] = experiment: Antibacterial activity against methicillin-resistant Staphylococcus aureus SU-5 at 6.25 uM after 15 to 20 hrs by CLSI protocol based microdilution assay relative to control; type: functional; summary of the method: as §1
Escherichia coli [16] = experiment: Antibacterial activity against NEO-sensitive Escherichia coli harboring TolC mutant at 6.25 uM after 15 to 20 hrs by CLSI protocol based microdilution assay relative to control; type: functional; summary of the method: as §1
Ribosomal RNA A-site [17] = experiment: Displacement of F-NEO from human cytosolic rRNA-A site after 10 to 20 mins by fluorescence assay; type: nucleic-acid assay; summary of the method: as §4
Enterococcus faecalis = experiment: Antibacterial activity against NEO-intermediate sensitive Enterococcus faecalis ATCC 29212 at 6.25 uM after 15 to 20 hrs by CLSI protocol based microdilution assay relative to control; type: functional; summary of the method: as §2
Bacillus anthracis = experiment: Antibacterial activity against NEO-sensitive Bacillus anthracis BA852 at 6.25 uM after 15 to 20 hrs by CLSI protocol based microdilution assay relative to control; type: functional; summary of the method: as §1
Pseudomonas aeruginosa = experiment: Antibacterial activity against NEO-resistant Pseudomonas aeruginosa 27853 at 6.25 uM after 15 to 20 hrs by CLSI protocol based microdilution assay relative to control; type: functional; summary of the method: as §1
Klebsiella pneumoniae = experiment: Antibacterial activity against Klebsiella pneumoniae NR-151410 at 6.25 uM after 15 to 20 hrs by CLSI protocol based microdilution assay relative to control; type: functional; summary of the method: as §2
[18] = test system: Staphylococcus epidermidis; experiment: Antibacterial activity against NEO-sensitive Staphylococcus epidermidis 12384 at 6.25 uM after 15 to 20 hrs by CLSI protocol based microdilution assay relative to control; type: functional; summary of the method: as §2
[19] = Inhibition of AAC(6')-1e (unknown origin)
Klebsiella oxytoca = experiment: Antibacterial activity against NEO-sensitive Klebsiella oxytoca HM-625 at 6.25 uM after 15 to 20 hrs by CLSI protocol based microdilution assay relative to control; type: functional; summary of the method: as §2
Staphylococcus aureus [20] = experiment: Antibacterial activity against NEO-sensitive Staphylococcus aureus 25923 at 6.25 uM after 15 to 20 hrs by CLSI protocol based microdilution assay relative to control; type: functional; summary of the method: as §2
Streptococcus pyogenes = experiment: Antibacterial activity against NEO-resistant Streptococcus pyogenes C203 at 6.25 uM after 15 to 20 hrs by CLSI protocol based microdilution assay relative to control; type: functional; summary of the method: as §1
[21] = Inhibition of AAC(2')-1c (unknown origin)
[22] = Inhibition of Eis (unknown origin)
[23] = Inhibition of AAC(3)-4 (unknown origin)
Homo sapiens [24] = species: Homo sapiens; experiment: Displacement of F-NEO from human mitochondrial rRNA-A site C1410U mutant after 10 to 20 mins by fluorescence assay relative to NEO; set-up: concentration or dose not given beside the values; summary of the method: as §3
[25] = Displacement of F-NEO from human mitochondrial rRNA-A site C1410U mutant after 10 to 20 mins by fluorescence assay; summary of the method: as §4

SMILES	Activity (Staphylococcus aureus [1])	Activity [2]	inhibition [3]	Activity (Staphylococcus aureus [4])	Activity (Staphylococcus aureus [5])	Activity (Escherichia coli [6])	Activity (Staphylococcus aureus [7])	inhibition (Ribosomal RNA A-site [8])	Activity (Acinetobacter baumannii)	IC50 (Ribosomal RNA A-site [9])	inhibition (Ribosomal RNA A-site [10])	inhibition (Ribosomal RNA A-site [11])	inhibition (Homo sapiens [12])	inhibition [13]	Activity (Enterococcus faecium)	IC50 (Ribosomal RNA A-site [14])	Activity (Staphylococcus aureus [15])	Activity (Escherichia coli [16])	IC50 (Ribosomal RNA A-site [17])	Activity (Enterococcus faecalis)	also measured
NC[C@@H]1O[C@H](O[C@H]2[C@@H](O)[C@H](O[C@@H]3[C@@H](O)[C@H](N)C[C@H](N)[C@H]3O[C@H]3O[C@H](CN)[C@@H](O)[C@H](O)[C@H]3N)O[C@@H]2CSCCNC(=O)CCCc2ccc3ccc4cccc5ccc2c3c45)[C@H](N)[C@@H](O)[C@@H]1O	30%	41%	inactive	53%	32%	7%	20%	66%	10%	168 nM	78%	74%	58%	inactive	0%	148 nM	34%	100%	175 nM	18%	Activity (Bacillus anthracis): 100%; Activity (Pseudomonas aeruginosa): 7%; Activity (Klebsiella pneumoniae): 20%; Activity [18]: 82%; inhibition [19]: inactive; Activity (Klebsiella oxytoca): 13%; Activity (Staphylococcus aureus [20]): 36%; Activity (Streptococcus pyogenes): 20%; inhibition [21]: inactive; inhibition [22]: inactive; inhibition [23]: inactive; inhibition (Homo sapiens [24]): 92%; IC50 [25]: 126 nM
NC[C@@H]1O[C@H](O[C@H]2[C@@H](O)[C@H](O[C@@H]3[C@@H](O)[C@H](N)C[C@H](N)[C@H]3O[C@H]3O[C@H](CN)[C@@H](O)[C@H](O)[C@H]3N)O[C@@H]2CNC(=O)CCCc2ccc3ccc4cccc5ccc2c3c45)[C@H](N)[C@@H](O)[C@@H]1O	35%	38%	Active	43%	19%	8%	23%	99%	5%	465 nM	99%	89%	88%	Active	0%	170 nM	22%	54%	200 nM	0%	Activity (Bacillus anthracis): 23%; Activity (Pseudomonas aeruginosa): 11%; Activity (Klebsiella pneumoniae): 12%; Activity [18]: 80%; inhibition [19]: Active; Activity (Klebsiella oxytoca): 5%; Activity (Staphylococcus aureus [20]): 12%; Activity (Streptococcus pyogenes): 23%; inhibition [21]: Active; inhibition [22]: Active; inhibition [23]: Active; inhibition (Homo sapiens [24]): 103%; IC50 [25]: 149 nM
NC[C@@H]1O[C@H](O[C@H]2[C@@H](O)[C@H](O[C@@H]3[C@@H](O)[C@H](N)C[C@H](N)[C@H]3O[C@H]3O[C@H](CN)[C@@H](O)[C@H](O)[C@H]3N)O[C@@H]2CSCCNC(=O)Cc2ccc3ccc4cccc5ccc2c3c45)[C@H](N)[C@@H](O)[C@@H]1O	7%	43%	Active	60%	32%	0%	0%	114%	6%	90 nM	101%	102%	102%	Active	15%	95 nM	39%	100%	97 nM	20%	Activity (Bacillus anthracis): 100%; Activity (Pseudomonas aeruginosa): 0%; Activity (Klebsiella pneumoniae): 23%; Activity [18]: 81%; inhibition [19]: Active; Activity (Klebsiella oxytoca): 16%; Activity (Staphylococcus aureus [20]): 48%; Activity (Streptococcus pyogenes): inactive; inhibition [21]: Active; inhibition [22]: Active; inhibition [23]: Active; inhibition (Homo sapiens [24]): 103%; IC50 [25]: 70 nM
NC[C@@H]1O[C@H](O[C@H]2[C@@H](O)[C@H](O[C@@H]3[C@@H](O)[C@H](N)C[C@H](N)[C@H]3O[C@H]3O[C@H](CN)[C@@H](O)[C@H](O)[C@H]3N)O[C@@H]2CSCCNC(=O)CCc2ccc3ccc4cccc5ccc2c3c45)[C@H](N)[C@@H](O)[C@@H]1O	19%	29%	Active	inactive	inactive	0%	16%	91%	8%	211 nM	88%	88%	65%	Active	26%	191 nM	inactive	inactive	204 nM	10%	Activity (Bacillus anthracis): inactive; Activity (Pseudomonas aeruginosa): 10%; Activity (Klebsiella pneumoniae): 18%; Activity [18]: 56%; inhibition [19]: Active; Activity (Klebsiella oxytoca): 14%; Activity (Staphylococcus aureus [20]): 29%; Activity (Streptococcus pyogenes): 35%; inhibition [21]: Active; inhibition [22]: Active; inhibition [23]: Active; inhibition (Homo sapiens [24]): 86%; IC50 [25]: 147 nM
